Results taken from ChEMBL document CHEMBL4513216, “Probing the Open Global Health Chemical Diversity Library for Multistage-Active Starting Points for Next-Generation Antimalarials” (ACS Infect Dis, 2020).

experiment: Toxicity liver stage against HepG2, at 10uM; assay type: cell-based; design: test concentration 10 uM, cell line HepG2-A16-CD81EGFP; settings: human, HepG2-A16-CD81EGFP cells; read-out: INHIBITION
Outline: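 Uninfected HepG2-A16-CD81EGFP cells, 3 × 10^3 per well, 1536-well, plated on prespotted compound at 10 μM final, parasite-free screening media added to match infected plates; puromycin 10 μM positive, DMSO 0.5% negative; run in parallel with 48 h PbLuc assay at 37 °C, 5% CO2; viability by CellTiter-Glo luminescence, normalized to controls.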

Row | Structure (SMILES) | cytotoxicity at 10 µM
1 | COc1ccc(CCC(=O)NCCN2CCC(c3cccs3)CC2)cc1 | 4.59%
2 | CNc1nc2c(s1)C(c1cccc(Cl)c1Cl)CC(=O)N2 (stereo unspecified) | 5.97%
3 | Cc1oc(-c2nc(C#N)c(NC3CC3)o2)cc1S(=O)(=O)N1CCCC1 | -9.95%
4 | Cc1c(Br)c(C(F)F)nn1C(C)C(=O)O (stereo unspecified) | 4.51%
5 | CCn1c(NCC2CCCO2)nc2c(C)nn(C)c2c1=O (stereo unspecified) | -3.09%
6 | CCn1c(SCC(N)=O)nnc1-c1csc2c1CCCC2 | 16%
7 | COC(=O)c1cc(C2CC2)nc2c(C#N)cnn12 | 14%
8 | Cc1nnc(C2CCN(c3ncccn3)CC2)o1 | 10.8%
9 | Cc1cc(C)nc(N2CC=C[C@H]2C(=O)NCc2ccc3c(c2)OCO3)n1 | 0.711%
10 | Cc1noc(C)c1CCC(=O)N1CCOCC1CCc1cnccn1 (stereo unspecified) | -3.37%
11 | CC(=O)N1CCC(c2cccc(-c3cccc(C(=O)O)c3)n2)CC1 | -0.0353%
12 | c1ccc(CCN2CCCC2c2ccnc(Nc3cnccn3)n2)cc1 (stereo unspecified) | -3.65%
13 | CN(C)C(=O)c1cc(-c2ccc(S(C)(=O)=O)cc2)c2cnn(C)c2n1 | 3.63%
14 | CC1CCC(NS(=O)(=O)CC(=O)NCC2CCC2)CC1 (stereo unspecified) | -3.17%
15 | CCOC(=O)c1nnc2ccccc2c1N1CCN(CC)CC1 | -2.27%
16 | O=C(Nc1cccc(C(F)F)c1)N[C@@H]1C=C[C@H](CO)C1 | -4.81%
17 | CN(C)C(CNC(=O)c1nc(N2CCCC2)ncc1Cl)c1ccco1 (stereo unspecified) | 5.92%
18 | Cc1cc(NCC2(O)CCOCC2)c2ccccc2n1 | -13.3%
19 | CCC(CC)NC(=O)CN1CCSCC1 | -8.98%
20 | CC(=O)Nc1cccc(C(C)NCC2CCS(=O)(=O)CC2)c1 (stereo unspecified) | 0.224%
21 | CC(C)(C)NC(=O)CNC(=O)Nc1cc(-c2ccccc2)ns1 | 16.6%
22 | Cn1cc(CNCCc2cccnc2)c(-c2cccnc2)n1 | 9.37%
23 | CSCC(C)(O)CNc1ncccc1C(F)(F)F (stereo unspecified) | 13.7%

Row | Structure (SMILES) | cytotoxicity at 10 µM
24 | CC1CN(Cc2ccccc2)CCCN1CCS(C)(=O)=O (stereo unspecified) | -1.4%
25 | O=C(CCCNC(=O)NCC1CCCO1)Nc1ccc(Cl)cc1 (stereo unspecified) | -4.52%
26 | O=C(c1n[nH]c2c1CCC2)N1CCCC1c1nc(-c2ccccn2)no1 (stereo unspecified) | -1.82%
27 | CSCCc1nc(-c2ccc3c(c2)OCO3)n(C)n1 | 1.6%
28 | O=C(CN1CCN(c2ncnc3c2CCNCC3)CC1)N1CCCCC1 | 6.63%
29 | OC[C@@H]1CCCN1c1ccc(-c2nc(COc3ccccc3)no2)cn1 | -8.42%
30 | c1ccc(Cc2noc(-c3ccc(NCC4CCCCO4)nc3)n2)cc1 (stereo unspecified) | 3%
31 | Cc1nc(CC(=O)N2CCCC(N(C)Cc3ccccc3)C2)cs1 (stereo unspecified) | 9.38%
32 | O=C(O)c1cnc(N2CCC(c3nccn3CC3CC3)CC2)c(Cl)c1 | -9.98%
33 | COc1ccc2c(c1)C(C(=O)NCCCN1CCN(C)CC1)CC(=O)N2 (stereo unspecified) | 11.2%
34 | CN(C)C[C@H]1C[C@@H](CO)CN(C(=O)c2cc(=O)[nH]c3cc(F)ccc23)C1 | -4.16%
35 | O=C(c1cc[nH]n1)N1CCc2ncnc(N3CCSCC3)c2CC1 | -3.67%
36 | CCN1CCCC(C)(C(=O)NCCCc2nc(C)cs2)C1 (stereo unspecified) | 1.54%
37 | Cc1cc(C(=O)N2CCCC(C(=O)c3nccn3C)C2)c(=O)[nH]c1C (stereo unspecified) | 3.15%
38 | CO[C@H]1CN(C(C)C)C[C@@H]1NC(=O)c1cc(-c2ccccc2O)n[nH]1 | -0.247%
39 | Cc1cccc(C(C(=O)N(C)Cc2ccon2)N(C)C)c1 (stereo unspecified) | 5.4%
40 | CN(c1ncccc1CNC(=O)c1cscn1)C1CCCCC1 | 1.86%
41 | COCc1nc(C(=O)NS(=O)(=O)c2cc(C)ccc2C)cs1 | -4.04%
42 | COc1cccc(CN2CCCCC2c2n[nH]cc2-c2cc(C)no2)c1 (stereo unspecified) | 17.1%
43 | Cc1ncccc1-c1cc2cccnc2n1CCCNC(=O)C1CC1 | 2.18%
44 | NC(=O)C1CN(c2ccc(F)cc2)CCN1 (stereo unspecified) | -4.98%
45 | CN(C)CCO[C@H]1CN(CC2CC2)[C@@H]2CCCO[C@H]12 | -96.3%
46 | CC(C)OCCCN(CC(=O)N1CCNCC1)C(=O)c1cccc(Cl)c1 | 10.3%
